We go through two molecules from ChEMBL document CHEMBL2417493, “Novel cycloalkylthiophene-imine derivatives bearing benzothiazole scaffold: synthesis, characterization and antiviral activity evaluation” (Bioorg Med Chem Lett, 2013).

Structures are written as SMILES. In brackets after ≈: the same amount, converted by molar mass. Activity calls are given as the source filed them. The calls are words filed in the database; no cut-off is given here. Some results are limits rather than exact numbers.

Data set [1] relates to Coxsackievirus B5. Nature of the data set: Antiviral activity against Coxsackievirus B5 infected in human HepG2 cells assessed as inhibition of virus-induced cytopathogenicity after 48 hrs by crystal violet staining method. The settings on record: for EC50: Enterovirus B, HepG2, 48 h. It is filed as functional, organism-based. The essentials: (§1)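 Virus–cell pairings were EV71 in RD, CVB5 in HepG2, ADV7 in HeLa and influenza A H1N1 in MDCK. Compounds were added […], and total infectivity was read by crystal violet staining. EC50 is the concentration reducing viral replication by 50%. Values are mean SD of three independent experiments.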

Data set [2] in a line: Selectivity index, ratio of CC50 for human HeLa cells to EC50 for Adenovirus type 7 infected in human HeLa cells. In kind it is toxicity, cell-based. Conditions: read-out: Ratio CC50/EC50. The essentials: (§2)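 Antiviral pairings were EV71 in RD cells, CVB5 in HepG2 cells and ADV7 in HeLa cells. Compounds were added […], and total infectivity was read by crystal violet staining. EC50 is the concentration that cut viral replication by 50%. CC50 came from MTT relative to 0.1% DMSO mock control. SI = CC50/EC50. Data are from three independent experiments.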

Data set [3] concerns unidentified adenovirus. As to the kind of experiment: Antiviral activity against Adenovirus type 7 infected in human HeLa cells assessed as inhibition of virus-induced cytopathogenicity at 32 ug/ml after 48 hrs by crystal violet staining method. In kind it is functional. Conditions: type 7, HeLa. An outline of the steps:
(§3)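 Single-concentration screen with these pairings: RD/EV71, HepG2/CVB5, HeLa/ADV7, MDCK/H1N1. Cells were infected and kept 48 h in the presence of compound at one fixed concentration; some EV71 tests used the lower level. Inhibition of virus proliferation was read by crystal violet staining.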

Data set [4] has as its system Influenza A virus. Nature of the data set: Antiviral activity against influenza A virus H1N1 infected in dog MDCK cells assessed as inhibition of virus-induced cytopathogenicity after 48 hrs by crystal violet staining method. In kind it is functional, organism-based. An outline of the steps: as §1
A general note: Damage to the host cells serves as the signal in cytopathic effect assays.

For data set [5], the system named is Enterovirus. Nature of the data set: Antiviral activity against Enterovirus 71 infected in human rhabdomyosarcoma cells assessed as inhibition of virus-induced cytopathogenicity at 16 ug/ml after 48 hrs by crystal violet staining method. It is filed as functional. Conditions: Enterovirus, 71, 48 h. An outline of the steps:
as §3

Data set [6] can be described thus: Selectivity index, ratio of CC50 for human HepG2 cells to EC50 for Coxsackievirus B5 infected in human HepG2 cells. It is filed as toxicity, cell-based. The settings on record: read-out: Ratio CC50/EC50. An outline of the steps:
as §2

For data set [7], the system named is Influenza A virus. Nature of the data set: Antiviral activity against influenza A virus H1N1 infected in dog MDCK cells assessed as inhibition of virus-induced cytopathogenicity at 32 ug/ml after 48 hrs by crystal violet staining method. It is filed as functional, organism-based. An outline of the steps:
as §3

A short description of data set [8]: Cytotoxicity against human HeLa cells after 72 hrs by MTT assay. In kind it is cell-based. An outline of the steps: (§4)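 MTT assay on RD (rhabdomyosarcoma), HepG2 and HeLa cell lines. CC50 is the concentration that cut cell viability by 50% relative to 0.1% DMSO-treated mock-control cells. Values are mean and SD of three independent experiments.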
The test system of data set [9] is Enterovirus. As to the kind of experiment: Antiviral activity against Enterovirus 71 infected in human rhabdomyosarcoma cells assessed as inhibition of virus-induced cytopathogenicity after 48 hrs by crystal violet staining method. In kind it is functional, organism-based. The settings on record: for EC50: Enterovirus, 71, 48 h. An outline of the steps:
as §1

The nature of data set [10]: Cytotoxicity against human rhabdomyosarcoma cells after 72 hrs by MTT assay. In kind it is cell-based, Rhabdomyosarcoma cell. The essentials:
as §4
(In general: Tetrazolium assays rely on reduction of a dye to a coloured formazan, in cell work by metabolically active cells.)

Data set [11] relates to Coxsackievirus B5. As to the kind of experiment: Antiviral activity against Coxsackievirus B5 infected in human HepG2 cells assessed as inhibition of virus-induced cytopathogenicity at 32 ug/ml after 48 hrs by crystal violet staining method. The settings on record: Enterovirus B, HepG2, 48 h. It is filed as functional. The essentials:
as §3

Data set [12] in a line: Selectivity index, ratio of CC50 for human rhabdomyosarcoma cells to EC50 for Enterovirus 71 infected in human rhabdomyosarcoma cells. In kind it is toxicity. Conditions: read-out: Ratio CC50/EC50. The essentials:
as §2

The nature of data set [13]: Cytotoxicity against human HepG2 cells after 72 hrs by MTT assay. It is filed as cell-based. An outline of the steps: as §4
The test system of data set [14] is unidentified adenovirus. As to the kind of experiment: Antiviral activity against Adenovirus type 7 infected in human HeLa cells assessed as inhibition of virus-induced cytopathogenicity after 48 hrs by crystal violet staining method. The settings on record: for EC50: unidentified adenovirus, type 7, HeLa, 48 h. In kind it is functional, organism-based. The essentials: as §1

As a reminder, the inhibition is the drop in the measured response relative to a control, in per cent. The EC50 is the concentration at which the effect is half-maximal. Usually CC50 stands for the concentration at which the toxic effect on the cells reaches its halfway point. Higher therefore signals better tolerance by the cells. In the case of `Fc1ccc(/C=N/c2sc3c(c2-c2nc4ccccc4s2)CCCC3)cc1`, the inhibition entry in [1], in data set [9] and in [14] was “Dose-dependent effect” in each case. Moreover, the EC50 in [1] was determined as 9.7 µg/mL (≈ 24.7 µM); in data set [9], 6.9 µg/mL (≈ 17.6 µM); in [14] it was 21.1 µg/mL (≈ 53.8 µM). For the same molecule, the values for the selectivity ratio in data set [2], in data set [6] and in [12] were 13.1, 33.2 and 32.8, respectively. Besides, the inhibition at 32 µg/mL in data set [3] and in data set [11] was 60% throughout. Moreover, in [4], the “inhibition (INH)” value is less than 50%. Also, the inhibition at 16 µg/mL in data set [5] was 60%. The inhibition entry in [7] is “Active”. Further, the 50% cytotoxic concentration (CC50) at 72 h is 277 µg/mL (≈ 705 µM) in [8], 230 µg/mL (≈ 586 µM) in data set [10] and 324 µg/mL (≈ 826 µM) in data set [13].

As for `Oc1ccccc1/C=N/c1sc2c(c1-c1nc3ccccc3s1)CCCC2`, the inhibition result in data set [1], in data set [9] and in data set [14] was “Dose-dependent effect” in each case. In addition, the concentration giving a half-maximal response (EC50) in data set [1] turned out to be 5.4 µg/mL (≈ 13.8 µM); in data set [9] it was 2 µg/mL (≈ 5.12 µM); in data set [14] it was 10.8 µg/mL (≈ 27.7 µM). The selectivity ratio stood at 11.1 in data set [2], 20.8 in data set [6] and 20.3 in [12]. Also, the inhibition at 32 µg/mL in [3] and in data set [11] was 60% in each case. Moreover, the “inhibition (INH)” value in data set [4] is less than 50%. Further, in data set [5], the inhibition at 16 µg/mL was found to be 60%. Moreover, the inhibition result in [7] was “Active”. For the same molecule, the CC50 at 72 h stood at 122 µg/mL (≈ 312 µM) in [8], 42.4 µg/mL (≈ 108 µM) in data set [10] and 114 µg/mL (≈ 292 µM) in data set [13].
